Measured values taken from ChEMBL document CHEMBL5033998, “Discovery of DDO-2213 as a Potent and Orally Bioavailable Inhibitor of the WDR5-Mixed Lineage Leukemia 1 Protein-Protein Interaction for the Treatment of MLL Fusion Leukemia” (J Med Chem, 2021).

How the values were obtained:
[1] = biological target: Histone-lysine N-methyltransferase 2A/WDR5 (Homo sapiens, UniProt P61964); assay: Inhibition of MLL1-WDR5 (unknown origin) protein-protein interaction using Thr-FAM as probe by fluorescence polarization competition assay
Outline: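 Competitive FP with WDR5 and 10mer-Thr-FAM probe in 100 mM KH2PO4, 25 mM KCl, 0.01% Triton X-100, pH 6.5; read at λex 485 ± 25 nm, λem 535 ± 25 nm. IC50 from three independent replicates ± SD.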

[2] = tested on: HUVEC; assay: Antiproliferative activity against human HUVEC cells assessed as cell viability incubated for 72 hrs by CCK8 assay; format: cell-based
Outline: (§1)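 Cells seeded at 3000–6000 per well, exposed to inhibitor at several concentrations for 72 h; viability read with CCK8 kit. MV4-11 and K562 grown in modified IMDM + 10% FBS, pen/strep; MOLM-13 in RPMI-1640 + 10% FBS; HUVEC in modified DMEM + 10% FBS; 37 °C, 5% CO2. IC50 as mean ± SD of three independent experiments.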

[3] = Permeability of compound at pH 7.4 incubated for 4 hrs by PAMPA assay; format: ADME; conditions: read-out: permeability
Outline: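 Double-sink PAMPA: compound diluted in pH 7.4 donor buffer, permeation through artificial membrane to acceptor over 4 h at 25 °C; donor and acceptor read by UV; mean ± SD of three independent experiments.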

[4] = tested on: K562; assay: Antiproliferative activity against human K562 cells assessed as cell viability incubated for 72 hrs by CCK8 assay; format: functional, cell-based; conditions: K562, 72 h; outline: as §1
[5] = tested on: MV4-11; assay: Antiproliferative activity against human MV4-11 cells assessed as cell viability incubated for 72 hrs by CCK8 assay; format: functional, cell-based; conditions: MV4-11, 72 h; outline: as §1
[6] = tested on: MOLM-13; assay: Antiproliferative activity against human MOLM-13 cells assessed as cell viability incubated for 72 hrs by CCK8 assay; format: functional, cell-based; conditions: MOLM-13, 72 h; outline: as §1
[7] = biological target: Histone-lysine N-methyltransferase 2A/WDR5 (Homo sapiens) (UniProt P61964+Q03164); assay: Inhibition of MLL1-WDR5 (unknown origin) protein-protein interaction at 100 uM by competitive fluorescence polarization assay

Compound	IC50 [1] [µM]	other results
CN1CCN(c2ccc([N+](=O)[O-])cc2Nc2ncnc(Cl)c2[N+](=O)[O-])CC1	> 50	–
CN1CCC(C(=O)Nc2ccc(-c3ccc(N4CCN(C)CC4)c(Nc4ncnc(Cl)c4N)c3F)cc2)CC1	105	–
CN1CCN(c2ccc(-c3ccc(NC(=O)C4CCOCC4)cc3)c(F)c2Nc2ncnc(Cl)c2N)CC1	176	–
Nc1c(Cl)ncnc1Nc1cc([N+](=O)[O-])ccc1N1CCOCC1	> 50	–
Cc1c(-c2ccc(C(=O)N(C)C)cc2)ccc(N2CCN(C)CC2)c1Nc1ncnc(Cl)c1N	0.67	–
CN1CCN(c2ccc([N+](=O)[O-])cc2Nc2nccc(N)n2)CC1	> 50	–
Nc1c(Cl)ncnc1Nc1cc([N+](=O)[O-])ccc1N1CCN(CCO)CC1	> 50	–
Nc1c(Cl)ncnc1Nc1cc([N+](=O)[O-])ccc1N1CCNCC1	45.1	–
CCN1CCN(c2ccc([N+](=O)[O-])cc2Nc2ncnc(Cl)c2N)CC1	38.1	–
CN1CCN(c2ccc([N+](=O)[O-])cc2Nc2cc(N3CCCC3)ncn2)CC1	> 50	–
Nc1c(Cl)ncnc1Nc1cc([N+](=O)[O-])ccc1N1CCN(C2CC2)CC1	> 50	–
Cc1nc(Cl)c(N)c(Nc2cc([N+](=O)[O-])ccc2N2CCN(C)CC2)n1	12.1	–
Cc1nc(Cl)cc(Nc2cc([N+](=O)[O-])ccc2N2CCN(C)CC2)n1	> 50	–
Nc1c(Cl)ncnc1Nc1cc([N+](=O)[O-])ccc1N1CCN(c2ccccc2)CC1	> 50	–
CN1CCN(c2ccc(-c3ccc(NC(=O)CC4CCOCC4)cc3)c(F)c2Nc2ncnc(Cl)c2N)CC1	85	–
CN1CCN(c2ccc([N+](=O)[O-])cc2Nc2ncncc2N)CC1	> 50	–
Cc1c(Cl)ncnc1Nc1cc([N+](=O)[O-])ccc1N1CCN(C)CC1	> 50	–
CN1CCN(c2ccc([N+](=O)[O-])cc2Nc2cc(N(C)C)ncn2)CC1	> 50	–
CN1CCN(c2ccc([N+](=O)[O-])cc2Nc2cc(N3CCC3)ncn2)CC1	> 50	–
CN1CCN(c2ccc([N+](=O)[O-])cc2Nc2ncccn2)CC1	> 50	–
CN1CCC(NC(=O)c2ccc(-c3ccc(N4CCN(C)CC4)c(Nc4ncnc(Cl)c4N)c3)cc2)CC1	0.23	–
CN1CCN(c2ccc([N+](=O)[O-])cc2Nc2ncnc3ccccc23)CC1	–	inhibition [7]: 35.8%
CN1CCN(c2ccc([N+](=O)[O-])cc2Nc2ncccc2N)CC1	> 50	–
CN1CCN(c2ccc([N+](=O)[O-])cc2Nc2cc(Cl)nc(N)n2)CC1	20.4	–
CN1CCN(c2ccc(-c3ccc(C(=O)N(C)C)cc3)c(F)c2Nc2ncnc(Cl)c2N)CC1	240	–
CN1CCN(c2ccc(-c3ccc(C(=O)NC4CCOCC4)cc3)cc2Nc2ncnc(Cl)c2N)CC1	0.42	–

The next lines start with results.

IC50 [1] [µM]	Compound	other results
117	CN1CCN(c2ccc(-c3ccc(C(=O)N4CCOCC4)cc3)c(F)c2Nc2ncnc(Cl)c2N)CC1	–
0.16	CN1CCN(c2ccc(-c3ccc(C(=O)N4CCC(C)(O)CC4)cc3)cc2Nc2ncnc(Cl)c2N)CC1	–
112	CCN1CCN(C(=O)c2ccc(-c3ccc(N4CCN(C)CC4)c(Nc4ncnc(Cl)c4N)c3F)cc2)CC1	–
0.11	CN1CCN(c2ccc(-c3ccc(C(=O)N4CCC(O)CC4)cc3)cc2Nc2ncnc(Cl)c2N)CC1	–
69	CN1CCN(c2ccc(-c3ccc(C(=O)NCCCN4CCOCC4)cc3)c(F)c2Nc2ncnc(Cl)c2N)CC1	–
36	CN1CCN(c2cc(F)c(-c3ccc(C(=O)NCC4CCOCC4)cc3)cc2Nc2ncnc(Cl)c2N)CC1	IC50 [2]: > 100 µM; Papp at 4 h [3]: 16.9 ×10⁻⁶ cm/s; IC50 [4]: 81.7 µM; IC50 [5]: 15.7 µM; IC50 [6]: 12.3 µM
102	CN1CCN(c2ccc(-c3ccc(C(=O)NCCN4CCOCC4)cc3)c(F)c2Nc2ncnc(Cl)c2N)CC1	–
36	CN1CCN(c2cc(F)c(-c3ccc(C(=O)N4CCOCC4)cc3)cc2Nc2ncnc(Cl)c2N)CC1	IC50 [2]: > 100 µM; Papp at 4 h [3]: 13.7 ×10⁻⁶ cm/s; IC50 [4]: 88.7 µM; IC50 [5]: 19.6 µM; IC50 [6]: 16.5 µM
0.18	CN1CCN(c2ccc(-c3ccc(C(=O)NCCN4CCOCC4)cc3)cc2Nc2ncnc(Cl)c2N)CC1	–
465	Cc1cc(N2CCN(C)CC2)c(Nc2ncnc(Cl)c2N)cc1-c1ccc(C(=O)NCCCN2CCOCC2)cc1	–
74	CN1CCN(c2cc(F)c(-c3ccc(C(=O)NCCN4CCOCC4)cc3)cc2Nc2ncnc(Cl)c2N)CC1	IC50 [2]: > 100 µM; Papp at 4 h [3]: 10.5 ×10⁻⁶ cm/s; IC50 [4]: > 100 µM; IC50 [5]: 27.7 µM; IC50 [6]: 23.1 µM
0.19	CN1CCN(c2ccc(-c3ccc(C(=O)N4CCOCC4)cc3)cc2Nc2ncnc(Cl)c2N)CC1	–
0.16	CN1CCN(c2ccc(-c3ccc(C(=O)NCCCN4CCOCC4)cc3)cc2Nc2ncnc(Cl)c2N)CC1	–
33	CN1CCN(c2cc(F)c(-c3ccc(C(=O)N4CCC(O)CC4)cc3)cc2Nc2ncnc(Cl)c2N)CC1	–
0.22	CN1CCN(C(=O)c2ccc(-c3ccc(N4CCN(C)CC4)c(Nc4ncnc(Cl)c4N)c3)cc2)CC1	–
0.021	CN1CCN(c2cc(F)c(-c3ccc(C(=O)NCCCN4CCOCC4)cc3)cc2Nc2ncnc(Cl)c2N)CC1	IC50 [2]: > 100 µM; Papp at 4 h [3]: 9.14 ×10⁻⁶ cm/s; IC50 [4]: 70.1 µM; IC50 [5]: 25.6 µM; IC50 [6]: 17.3 µM
